Published values from different studies.
Lines come from different studies, so protocols differ.
Target: Mitogen-activated protein kinase 3 (MAPK3, Homo sapiens, UniProt P27361)

SMILES	assay	setting	quantity	value
C=CC(=O)N1CCC[C@@H](n2nc(-c3ccc(Oc4ccccc4)cc3)c3c(N)ncnc32)C1	enzyme activity, inhibitor	1 µM	inhibition	3%
O=C(O)CCC(=O)OCCN(Cc1ccc(Oc2ccc([N+](=O)[O-])cc2)cc1)C(=O)C(Cl)Cl	enzyme activity, inhibitor, ADP detection	10 µM	inhibition	49.3%
CC#CC(=O)N1CCC[C@H]1c1nc(-c2ccc(C(=O)Nc3ccccn3)cc2)c2c(N)nccn12	enzyme activity, inhibitor	1 µM	inhibition	12%
N#Cc1ccc(NC(=O)Nc2ccccc2)cc1	cell-free assay, competition with immobilised ligand	25 µM	remaining binding	100%
CCCCC(=O)Nc1ccc(-c2ccc3ncn(CCC)c(=O)c3c2)cn1	binding, competition with immobilised ligand	0.5 µM	remaining binding	97%
C[C@H]1CC[C@H](n2c3cnccc3c3cnc(Nc4ccc5c(n4)CCN(C(=O)CO)C5)nc32)CC1	cell-free assay	1 µM	remaining signal	100%
C#Cc1cc(-c2cc(Nc3nc(N[C@@H](C)c4ccc(F)cn4)ncc3Cl)n[nH]2)ccc1C=O	enzyme activity, inhibitor	0.2 µM	inhibition	5.48%
c1ccc(-c2ccc3c(c2)NC(C2Nc4cc(-c5ccccc5)ccc4O2)O3)cc1 (stereo not shown)	enzyme activity, inhibitor, ADP detection	10 µM	inhibition	54.7%
Cc1cc(O)c(-c2ccc([C@@H](C)CN(C)C)cc2)c2c1[nH]c(=O)c1sccc12	enzyme activity, inhibitor	0.1 µM	inhibition	15.1%
Cc1ccc(NC(=O)c2ccnc(C(F)(F)F)c2)cc1-c1cc(OCCO)nc(N2CCOCC2)c1	binding	1 µM	remaining binding	100%
